This experiment concerns the target D(2) dopamine receptor (Rattus norvegicus, UniProt P61169). The experiment is described as follows: Displacement of [3H]raclopride from dopamine D2 receptor in Wistar rat striatal membrane by liquid scintillation counting. In outline:
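Female Wistar rat striatal membranes were washed at 49,000g and resuspended in Tris-ions buffer, pH 7.4. [3H]-raclopride displacement was read by filtration, cold-buffer washes and scintillation counting. Ki was derived using KD 1,25 nM; 3–6 independent determinations in duplicate, mean SEM.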

Sequence of D(2) dopamine receptor (P61169 whole entry): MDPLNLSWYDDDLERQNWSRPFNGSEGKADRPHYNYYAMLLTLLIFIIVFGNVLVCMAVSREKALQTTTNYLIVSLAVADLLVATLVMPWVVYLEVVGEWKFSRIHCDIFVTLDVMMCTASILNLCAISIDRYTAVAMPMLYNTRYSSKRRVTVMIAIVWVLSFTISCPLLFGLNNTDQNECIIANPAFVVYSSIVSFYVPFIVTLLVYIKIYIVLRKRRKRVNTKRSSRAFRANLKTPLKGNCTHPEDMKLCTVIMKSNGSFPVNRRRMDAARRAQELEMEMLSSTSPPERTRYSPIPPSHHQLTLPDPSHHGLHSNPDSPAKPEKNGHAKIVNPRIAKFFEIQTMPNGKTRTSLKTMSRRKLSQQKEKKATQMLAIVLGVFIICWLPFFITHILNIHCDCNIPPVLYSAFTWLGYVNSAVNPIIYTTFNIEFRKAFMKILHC

`CCCCC1NCCc2cc(Cl)c(O)cc21` (stereo unspecified) [1-Butyl-6-chloro-7-hydroxy-1,2,3,4-tetrahydroisoquinoline] had a Ki of 76 nM.

What is called Ki is the equilibrium dissociation constant of an inhibitor or competing ligand from its target. Low values mean a stronger hold on the target, high ones a looser hold on the target.

The values above are taken from BindingDB's records for doi:10.1016/j.bmc.2009.05.079 (Universidad De Valencia, 2009).
